Results taken from the M2OR odorant receptor database.

Experiments:
Conditions in all cases: stereoisomer not certain
[1] = biological target: OR8B12 (Homo sapiens) (UniProt Q8NGG6)
How it was run: (§1)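 Whether a receptor–molecule pair is responsive (active) rests on the original authors' judgment that its measured signal was statistically different from baseline. Pairs without that judgment are non-responsive (inactive). Sources used varied assay methods, commonly transient luciferase assays in mammalian cell lines.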

[2] = biological target: OR8B2 (Homo sapiens) (UniProt Q96RD0)
Sequence of OR8B2 (Homo sapiens) (Q96RD0 whole entry): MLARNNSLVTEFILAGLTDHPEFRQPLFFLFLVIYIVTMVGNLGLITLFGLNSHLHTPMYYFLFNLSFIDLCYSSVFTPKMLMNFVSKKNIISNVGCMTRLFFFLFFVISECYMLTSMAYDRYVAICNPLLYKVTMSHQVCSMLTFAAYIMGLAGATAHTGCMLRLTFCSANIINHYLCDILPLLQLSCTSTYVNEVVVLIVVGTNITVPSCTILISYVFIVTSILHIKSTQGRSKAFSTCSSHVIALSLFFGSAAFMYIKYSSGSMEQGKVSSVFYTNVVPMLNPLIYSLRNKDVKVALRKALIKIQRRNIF
How it was run: as §1

[3] = biological target: OR8B3 (Homo sapiens) (UniProt Q8NGG8)
Sequence of OR8B3 (Homo sapiens) (Q8NGG8 whole entry): as the sequence (Q96RD0 whole entry) above, with R24Q, I34V, T47I, N94Y, R100Q, T205I, T208M counted along it
How it was run: as §1

[4] = biological target: OR8B4 (Homo sapiens) (UniProt Q96RC9)
Sequence of OR8B4 (Homo sapiens) (Q96RC9 whole entry): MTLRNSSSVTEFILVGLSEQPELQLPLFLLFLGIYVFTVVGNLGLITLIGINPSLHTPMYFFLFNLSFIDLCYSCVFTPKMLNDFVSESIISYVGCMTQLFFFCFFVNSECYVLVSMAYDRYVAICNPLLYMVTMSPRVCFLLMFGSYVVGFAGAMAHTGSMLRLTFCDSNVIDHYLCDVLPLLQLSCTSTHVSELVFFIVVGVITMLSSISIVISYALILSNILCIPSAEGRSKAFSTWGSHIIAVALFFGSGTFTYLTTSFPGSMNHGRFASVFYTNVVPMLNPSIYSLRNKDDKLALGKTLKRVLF
How it was run: as §1

[5] = system: OR8B2 L164F
Sequence of OR8B2 L164F (as listed by the source, stated change not applied): as the sequence (Q96RD0 whole entry) above, with L164F counted along it
How it was run: as §1

[6] = system: OR8B2 S273F
Sequence of OR8B2 S273F (as listed by the source, stated change not applied): as the sequence (Q96RD0 whole entry) above, with S273F counted along it
How it was run: as §1

[7] = system: OR8B3 H20R Q24R M114I
How it was run: as §1

[8] = system: OR8B3 H20R Q24R Y113H
How it was run: as §1

[9] = system: OR8B3 H20R Q24R
How it was run: as §1

[10] = system: OR8B4
Sequence of OR8B4 (as listed by the source): as the sequence (Q96RC9 whole entry) above, with E22G counted along it
How it was run: as §1

Measured: odorant receptor agonist call;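 also: active if original authors judged signal statistically different from baseline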

Sequence of OR8B12 (Homo sapiens) (Q8NGG6 whole entry): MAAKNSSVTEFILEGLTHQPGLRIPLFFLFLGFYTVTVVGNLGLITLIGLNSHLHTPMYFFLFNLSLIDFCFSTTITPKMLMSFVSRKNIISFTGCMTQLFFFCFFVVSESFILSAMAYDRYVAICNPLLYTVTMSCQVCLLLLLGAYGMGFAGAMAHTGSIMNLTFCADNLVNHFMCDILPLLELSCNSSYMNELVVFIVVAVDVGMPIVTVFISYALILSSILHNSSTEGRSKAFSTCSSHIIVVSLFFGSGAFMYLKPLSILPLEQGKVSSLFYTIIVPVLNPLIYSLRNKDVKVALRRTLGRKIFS

Cc1c([N+](=O)[O-])c(C)c([N+](=O)[O-])c(C(C)(C)C)c1[N+](=O)[O-]
inactive: [1] | [2] | [3] | [4]

C=CCOC(=O)Cc1ccccc1
inactive: all assays above
